*1 amine or outer side, *2 acyl side, *3 side chain or, on linkers, in order; H or OH if unused. Where a SMILES comes first, the peptide text is derived from it. Side-chain parts run from the residue outwards. [ ]: non-standard residue; d: D form. dPhe(4-NHCONH2) = NC(=O)Nc1ccc(C[C@@H](N)C(=O)O)cc1; dPhe(4-NH2) = Nc1ccc(C[C@@H](N)C(=O)O)cc1; dPhe(4-Cl) = N[C@H](Cc1ccc(Cl)cc1)C(=O)O; Phe(4-NH2) = Nc1ccc(C[C@H](N)C(=O)O)cc1; d2Nal = N[C@H](Cc1ccc2ccccc2c1)C(=O)O; Lys(iPr) = CC(C)NCCCC[C@H](N)C(=O)O; d3Pal = N[C@H](Cc1cccnc1)C(=O)O; CO = O=C([*:1])[*:2]
Key:
[1] = species: Rattus norvegicus; assay: Compound was tested for histamine release at a concentration of 30 ug/mL; format: functional
How it was run: (§1)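 Sprague-Dawley rat peritoneal mast cells, Percoll-purified, in heparinized balanced salt solution with albumin, pH 7.2. Cells exposed to compound or vehicle for 2 min at 37 °C. Supernatant histamine measured spectrofluorometrically after o-phthalaldehyde derivatization; pellets lysed for retained histamine. Reported as % of total histamine released, corrected for spontaneous release in vehicle.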

[2] = species: Rattus norvegicus; assay: Compound was tested for histamine release at a concentration of 100 ug/mL; format: functional; how it was run: as §1
[3] = species: Rattus norvegicus; assay: Compound was tested for inhibition of Leutenizing hormone release at 72 hours (long duration) in castrated male rat assay; format: functional; design: concentration or dose not given beside the values
How it was run: (§2)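 Male Sprague-Dawley rats (180-200 g), castrated under ether 10 days earlier, 5 per group. 50 µg/rat given sc in 100 µL 40 mM phosphate buffer with 0.1% BSA and 0.6% DMSO; acyline run as internal standard. Tail blood taken predose and at 24, 48, 72, 96 (sometimes 120) h; plasma LH by RIA. Duration classed by >80% LH inhibition at each time.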

[4] = species: Rattus norvegicus; assay: Compound was tested for inhibition of Leutenizing hormone release at 48 hours (intermediate duration) in castrated male rat assay; format: functional; design: concentration or dose not given beside the values; how it was run: as §2
[5] = target: T1, Gonadotropin-releasing hormone receptor (Homo sapiens, UniProt P30968); assay: Antagonism of human GnHR receptor, determined in a reporter gene assay in HEK293 cells; format: functional, cell-based
T1 sequence (P30968 whole entry): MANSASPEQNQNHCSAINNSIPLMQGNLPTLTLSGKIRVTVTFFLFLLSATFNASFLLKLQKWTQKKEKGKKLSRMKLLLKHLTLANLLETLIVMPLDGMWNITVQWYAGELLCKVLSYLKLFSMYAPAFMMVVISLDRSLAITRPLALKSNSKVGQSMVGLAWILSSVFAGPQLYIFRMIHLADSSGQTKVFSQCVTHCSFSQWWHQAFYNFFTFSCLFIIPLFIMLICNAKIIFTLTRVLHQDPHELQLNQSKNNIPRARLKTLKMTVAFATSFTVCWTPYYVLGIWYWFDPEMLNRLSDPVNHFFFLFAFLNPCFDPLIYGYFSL
How it was run: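 HEK293 cells stably expressing cloned human GnRH receptor plus luciferase reporter under LH alpha subunit promoter, plated 24 h before assay. Compound in 1% DMSO added 10 min at 37 °C, then GnRH at 3 nM final; 5 h incubation, luciferase luminescence read. Six concentrations in duplicate; blank-subtracted cps as % of GnRH control; mean of two determinations.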

[6] = target: T1, Gonadotropin-releasing hormone receptor; assay: Competitive antagonism of GnRH-induced response in the reporter gene assay; format: functional; conditions: read-out: pA2 (converted)
How it was run: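 Same HEK293 human GnRH receptor luciferase reporter cells. Seven-point GnRH curve (10 µM to 10 pM final) run in duplicate without or with four to five increasing compound concentrations (10 min preincubation, 37 °C), then 5 h and luminescence. GnRH EC50 at each level by four-parameter logistic fit, giving pA2; mean of two determinations in duplicate.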

[7] = species: Rattus norvegicus; assay: Compound was tested for inhibition of Leutenizing hormone release at 96 hours (very long duration) in castrated male rat assay; format: functional; design: concentration or dose not given beside the values; how it was run: as §2

SMILES | Inhibition [3] [%] | Inhibition [4] [%] | IC50 [5] [nM] | also measured
CC(=O)N[C@H](Cc1ccc2ccccc2c1)C(=O)N[C@H](Cc1ccc(Cl)cc1)C(=O)N[C@H](Cc1cccnc1)C(=O)N[C@@H](CO)C(=O)N[C@@H](Cc1ccc(NC(=O)[C@@H]2CC(=O)NC(=O)N2)cc1)C(=O)N[C@H](Cc1ccc(NC(=O)[C@@H]2CC(=O)NC(=O)N2)cc1)C(=O)N[C@@H](CC(C)C)C(=O)N[C@@H](CCCCNC(C)C)C(=O)N1CCC[C@H]1C(=O)N[C@H](C)C(N)=O | >80 |  |  | HR [1]: <10%; HR [2]: 11%
CNC(=O)Nc1ccc(C[C@H](NC(=O)[C@H](CO)NC(=O)[C@@H](Cc2cccnc2)NC(=O)[C@@H](Cc2ccc(Cl)cc2)NC(=O)[C@@H](Cc2ccc3ccccc3c2)NC(C)=O)C(=O)N[C@H](Cc2ccc(NC(=O)NC)cc2)C(=O)N[C@@H](CC(C)C)C(=O)N[C@@H](CCCCNC(C)C)C(=O)N2CCC[C@H]2C(=O)N[C@H](C)C(N)=O)cc1 (Ac-[d2Nal][dPhe(4-Cl)][d3Pal]S[Phe(4-NH2)]([CO-NHMe])[dPhe(4-NH2)]([CO-NHMe])L[Lys(iPr)]P[dA]-NH2) |  | >80 |  | 
CC(=O)Nc1ccc(C[C@@H](NC(=O)[C@H](Cc2ccc(NC(=O)[C@H]3CNC(=O)N3)cc2)NC(=O)[C@H](CO)NC(=O)[C@@H](Cc2cccnc2)NC(=O)[C@@H](Cc2ccc(Cl)cc2)NC(=O)[C@@H](Cc2ccc3ccccc3c2)NC(C)=O)C(=O)N[C@@H](CC(C)C)C(=O)N[C@@H](CCCCNC(C)C)C(=O)N2CCC[C@H]2C(=O)N[C@H](C)C(N)=O)cc1 |  | >80 | 10.8 | 
CC(=O)Nc1ccc(C[C@H](NC(=O)[C@H](CO)NC(=O)[C@@H](Cc2cccnc2)NC(=O)[C@@H](Cc2ccc(Cl)cc2)NC(=O)[C@@H](Cc2ccc3ccccc3c2)NC(C)=O)C(=O)N[C@H](Cc2ccc(NC(N)=O)cc2)C(=O)N[C@@H](CC(C)C)C(=O)N[C@@H](CCCCNC(C)C)C(=O)N2CCC[C@H]2C(=O)N[C@H](C)C(N)=O)cc1 (Ac-[d2Nal][dPhe(4-Cl)][d3Pal]S[Phe(4-NH2)](Ac)[dPhe(4-NHCONH2)]L[Lys(iPr)]P[dA]-NH2) | >80 |  | 6.1 | Kb [6]: 0.501 nM
CC(=O)N[C@H](Cc1ccc2ccccc2c1)C(=O)N[C@H](Cc1ccc(Cl)cc1)C(=O)N[C@H](Cc1cccnc1)C(=O)N[C@@H](CO)C(=O)N[C@@H](Cc1ccc(NC(=O)[C@@H]2CC(=O)NC(=O)N2)cc1)C(=O)N[C@H](Cc1ccc(CNC(N)=O)cc1)C(=O)N[C@@H](CC(C)C)C(=O)N[C@@H](CCCCNC(C)C)C(=O)N1CCC[C@H]1C(=O)N[C@H](C)CO |  |  | 7.8 | Inhibition [7]: >80%; Kb [6]: 1 nM
CC(=O)N[C@H](Cc1ccc2ccccc2c1)C(=O)N[C@H](Cc1ccc(Cl)cc1)C(=O)N[C@H](Cc1cccnc1)C(=O)N[C@@H](CO)C(=O)N[C@@H](Cc1ccc(NC(=O)[C@@H]2CC(=O)NC(=O)N2)cc1)C(=O)N[C@H](Cc1ccc(NC(N)=O)cc1)C(=O)N[C@@H](CC(C)C)C(=O)N[C@@H](CCCCNC(C)C)C(=O)N1CCC[C@H]1C(=O)N[C@H](C)CO |  |  |  | Inhibition [7]: >80%
CC(=O)Nc1ccc(C[C@H](NC(=O)[C@H](CO)NC(=O)[C@@H](Cc2cccnc2)NC(=O)[C@@H](Cc2ccc(Cl)cc2)NC(=O)[C@@H](Cc2ccc3ccccc3c2)NC(C)=O)C(=O)N[C@H](Cc2ccc(NC(=O)[C@@H]3CC(=O)NC(=O)N3)cc2)C(=O)N[C@@H](CC(C)C)C(=O)N[C@@H](CCCCNC(C)C)C(=O)N2CCC[C@H]2C(=O)N[C@H](C)C(N)=O)cc1 |  | >80 |  | HR [1]: 17%; HR [2]: 64%
CC(=O)N[C@H](Cc1ccc2ccccc2c1)C(=O)N[C@H](Cc1ccc(Cl)cc1)C(=O)N[C@H](Cc1cccnc1)C(=O)N[C@@H](CO)C(=O)N[C@@H](Cc1ccc(NC(=O)[C@@H]2CC(=O)NC(=O)N2)cc1)C(=O)N[C@H](CCCNC(N)=O)C(=O)N[C@@H](CC(C)C)C(=O)N[C@@H](CCCCNC(C)C)C(=O)N1CCC[C@H]1C(=O)N[C@H](C)C(N)=O | >80 |  |  | 
CC(=O)Nc1ccc(C[C@@H](NC(=O)[C@H](Cc2ccc(NC(=O)C(NC(N)=O)NC(N)=O)cc2)NC(=O)[C@H](CO)NC(=O)[C@@H](Cc2cccnc2)NC(=O)[C@@H](Cc2ccc(Cl)cc2)NC(=O)[C@@H](Cc2ccc3ccccc3c2)NC(C)=O)C(=O)N[C@@H](CC(C)C)C(=O)N[C@@H](CCCCNC(C)C)C(=O)N2CCC[C@H]2C(=O)N[C@H](C)C(N)=O)cc1 |  | >80 | 8.9 | 

Source: ChEMBL document CHEMBL1134340, “GnRH antagonists: a new generation of long acting analogues incorporating p-ureido-phenylalanines at positions 5 and 6” (J Med Chem, 2001)
